Reference: ChEMBL document CHEMBL2434829, “Synthesis of new andrographolide derivatives and evaluation of their antidyslipidemic, LDL-oxidation and antioxidant activity” (2013)
Activity calls are given as the source filed them. The rule behind the calls is not given here.

Columns and labels:
Rattus norvegicus [1] = assay: Antidyslipidemic activity in Charles foster rat assessed as decrease in triton WR-1339-induced triglyceride level in plasma at 25 mg/kg, po after 18 hrs relative to triton-treated rat; assay type: functional; set-up: scale not given: the % may be the effect or the level left
In short: (§1)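 Male adult Charles Foster rats (200–225 g), six per group. Triton WR-1339 400 mg/kg i.p., with test agent given orally at the same time as a gum acacia suspension in water; food withdrawn. Controls received vehicle. At 18 h, retro-orbital EDTA blood taken and centrifuged 2500 × g for 10 min at 4 °C. Plasma diluted 1:3 in saline; TC, PL and TG read enzymatically on an autoanalyzer. Percent change against triton group.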

Rattus norvegicus [2] = assay: Antidyslipidemic activity in Charles foster rat assessed as decrease in triton WR-1339-induced phospholipid level in plasma at 200 mg/kg, po after 18 hrs relative to triton-treated rat; assay type: functional; set-up: scale not given: the % may be the effect or the level left; in short: as §1
Rattus norvegicus [3] = assay: Antidyslipidemic activity in Charles foster rat assessed as decrease in triton WR-1339-induced triglyceride level in plasma at 150 mg/kg, po after 18 hrs relative to triton-treated rat; assay type: functional; set-up: scale not given: the % may be the effect or the level left; in short: as §1
Rattus norvegicus [4] = assay: Antidyslipidemic activity in Charles foster rat assessed as increase in triton WR-1339-reduced HDL cholesterol level in plasma at 100 mg/kg, po after 18 hrs by poly anionic precipitation method relative to triton-treated rat; assay type: functional, organism-based; set-up: dose 100 mg/kg
In short: (§2)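 Male adult Charles Foster rats (200–225 g), 6/group. Triton WR-1339 400 mg/kg i.p.; test agent in gum acacia suspension in water given orally together with triton, diet withdrawn. After 18 h, blood drawn from retro-orbital sinus into EDTA tubes under thiopentone anaesthesia. Plasma split into VLDL, LDL and HDL by polyanionic precipitation, then cholesterol measured. Mean ± SD.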

Rattus norvegicus [5] = assay: Antidyslipidemic activity in Charles foster rat assessed as increase in triton WR-1339-reduced post heparin lipolytic activity level in plasma at 200 mg/kg, po after 18 hrs by spectrophotometric analysis relative to triton-treated rat; assay type: functional; set-up: scale not given: the % may be the effect or the level left
In short: (§3)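 Triton WR-1339 hyperlipidemia in male Charles Foster rats: 400 mg/kg i.p. plus oral dose in gum acacia vehicle, fasted, 6 rats/group. Plasma taken 18 h later from retro-orbital blood. Post-heparin lipolytic activity measured spectrophotometrically as nmol free fatty acids formed/h/ml plasma. Percent change against triton-only rats; mean ± SD.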

Rattus norvegicus [6] = assay: Antidyslipidemic activity in Charles foster rat assessed as decrease in triton WR-1339-induced total cholesterol level in plasma at 150 mg/kg, po after 18 hrs relative to triton-treated rat; assay type: functional; set-up: scale not given: the % may be the effect or the level left; in short: as §1
Rattus norvegicus [7] = assay: Antidyslipidemic activity in Charles foster rat assessed as increase in triton WR-1339-reduced lipoprotein lipase level in liver at 100 mg/kg, po relative to triton-treated rat; assay type: functional, organism-based; set-up: dose 100 mg/kg
In short: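 Rats given triton WR-1339 (400 mg/kg i.p.) with oral test agent in gum acacia, 6 per group. Liver homogenized 10% w/v in cold 100 mM phosphate buffer pH 7.2 and assayed for total lipoprotein lipase lipolytic activity. Mean ± SD.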

Rattus norvegicus [8] = assay: Antidyslipidemic activity in Charles foster rat assessed as decrease in triton WR-1339-induced total cholesterol level in plasma at 100 mg/kg, po after 18 hrs relative to triton-treated rat; assay type: functional; set-up: scale not given: the % may be the effect or the level left; in short: as §1
Rattus norvegicus [9] = assay: Antidyslipidemic activity in Charles foster rat assessed as decrease in triton WR-1339-induced phospholipid level in plasma at 150 mg/kg, po after 18 hrs relative to triton-treated rat; assay type: functional; set-up: scale not given: the % may be the effect or the level left; in short: as §1
Rattus norvegicus [10] = assay: Antidyslipidemic activity in Charles foster rat assessed as increase in triton WR-1339-reduced post heparin lipolytic activity level in plasma at 50 mg/kg, po after 18 hrs by spectrophotometric analysis relative to triton-treated rat; assay type: functional; set-up: scale not given: the % may be the effect or the level left; in short: as §3
Rattus norvegicus [11] = assay: Antidyslipidemic activity in Charles foster rat assessed as decrease in triton WR-1339-induced triglyceride level in plasma at 200 mg/kg, po after 18 hrs relative to triton-treated rat; assay type: functional; set-up: scale not given: the % may be the effect or the level left; in short: as §1
Rattus norvegicus [12] = assay: Antidyslipidemic activity in Charles foster rat assessed as decrease in triton WR-1339-induced phospholipid level in plasma at 100 mg/kg, po after 18 hrs relative to triton-treated rat; assay type: functional; set-up: scale not given: the % may be the effect or the level left; in short: as §1
[13] = Antioxidant activity assessed as reduction of microsomal lipid per-oxidation level by measuring formation of malondialdehyde at 200 ug/ml after 90 mins by spectrophotometric analysis relative to control; assay type: functional; set-up: scale not given: the % may be the effect or the level left
[14] = Antioxidant activity assessed as decrease in superoxide anions level by measuring formation of formazone at 200 ug/ml after 30 mins by spectrophotometric analysis relative to control; assay type: functional; set-up: scale not given: the % may be the effect or the level left
In short: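 Superoxide made enzymatically with xanthine ([…]), xanthine oxidase (0.04 U) and nitroblue tetrazolium (320 µM) in 100 mM phosphate buffer pH 8.2. Compound at 200 µg/mL, sonicated in buffer. Incubated 37 °C for 30 min, stopped with glacial acetic acid, formazan read spectrophotometrically. Allopurinol as standard.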

[15] = Antioxidant activity assessed as decrease in hydroxyl radicals level by measuring formation of malondialdehyde at 200 ug/ml after 90 mins by spectrophotometric analysis relative to control; assay type: functional; set-up: scale not given: the % may be the effect or the level left
In short: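 Hydroxyl radicals generated without enzyme from deoxyribose 2.8 mM, FeSO4·7H2O 2 mM, sodium ascorbate 2.0 mM and H2O2 2.8 mM in 50 mM KH2PO4 pH 7.4. Compound at 200 µg/mL. Incubated 37 °C for 90 min. Mannitol as standard.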

Rattus norvegicus [16] = assay: Antidyslipidemic activity in Charles foster rat assessed as increase in triton WR-1339-reduced post heparin lipolytic activity level in plasma at 150 mg/kg, po after 18 hrs by spectrophotometric analysis relative to triton-treated rat; assay type: functional; set-up: scale not given: the % may be the effect or the level left; in short: as §3
Rattus norvegicus [17] = assay: Antidyslipidemic activity in Charles foster rat assessed as decrease in triton WR-1339-induced triglyceride level in plasma at 100 mg/kg, po after 18 hrs relative to triton-treated rat; assay type: functional; set-up: scale not given: the % may be the effect or the level left; in short: as §1
Rattus norvegicus [18] = assay: Antidyslipidemic activity in Charles foster rat assessed as decrease in triton WR-1339-induced LDL cholesterol level in plasma at 100 mg/kg, po after 18 hrs by poly anionic precipitation method relative to triton-treated rat; assay type: functional, organism-based; set-up: dose 100 mg/kg; in short: as §2
Rattus norvegicus [19] = assay: Antidyslipidemic activity in Charles foster rat assessed as decrease in triton WR-1339-induced total cholesterol level in plasma at 25 mg/kg, po after 18 hrs relative to triton-treated rat; assay type: functional; set-up: scale not given: the % may be the effect or the level left; in short: as §1
Rattus norvegicus [20] = assay: Antidyslipidemic activity in Charles foster rat assessed as decrease in triton WR-1339-induced total cholesterol level in plasma at 200 mg/kg, po after 18 hrs relative to triton-treated rat; assay type: functional; set-up: scale not given: the % may be the effect or the level left; in short: as §1
Rattus norvegicus [21] = assay: Antidyslipidemic activity in Charles foster rat assessed as decrease in triton WR-1339-induced phospholipid level in plasma at 25 mg/kg, po after 18 hrs relative to triton-treated rat; assay type: functional; set-up: scale not given: the % may be the effect or the level left; in short: as §1
[22] = Antioxidant activity assessed as reduction of LDL-oxidation at 200 ug/ml after 1 hr by TBARS assay in presence of Cu 2+ relative to control; assay type: functional; set-up: scale not given: the % may be the effect or the level left; conditions: in the assay text read “after 16 hr” for “after 1 hr”
In short: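 LDL obtained by ultracentrifugation of serum from overnight-fasted normolipemic donors, dialyzed against 150 mM NaCl with 0.02% EDTA under N2, purity checked by PAGE. LDL 0.71 mg with CuCl2·2H2O 10 µM, compound at 200 µg/mL, in 50 mM PBS pH 7.4 for 16 h at 37 °C. Lipid peroxides read as TBARS after heating with SDS, acetic acid and 0.8% TBA for 1 h in boiling water.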

Rattus norvegicus [23] = assay: Antidyslipidemic activity in Charles foster rat assessed as increase in triton WR-1339-reduced post heparin lipolytic activity level in plasma at 25 mg/kg, po after 18 hrs by spectrophotometric analysis relative to triton-treated rat; assay type: functional; set-up: scale not given: the % may be the effect or the level left; in short: as §3
Rattus norvegicus [24] = assay: Antidyslipidemic activity in Charles foster rat assessed as decrease in triton WR-1339-induced VLDL cholesterol level in plasma at 100 mg/kg, po after 18 hrs by poly anionic precipitation method relative to triton-treated rat; assay type: functional, organism-based; set-up: dose 100 mg/kg; in short: as §2
Rattus norvegicus [25] = assay: Antidyslipidemic activity in Charles foster rat assessed as decrease in triton WR-1339-induced phospholipid level in plasma at 50 mg/kg, po after 18 hrs relative to triton-treated rat; assay type: functional; set-up: scale not given: the % may be the effect or the level left; in short: as §1
Rattus norvegicus [26] = assay: Antidyslipidemic activity in Charles foster rat assessed as increase in triton WR-1339-reduced post heparin lipolytic activity level in plasma at 100 mg/kg, po after 18 hrs by spectrophotometric analysis relative to triton-treated rat; assay type: functional; set-up: scale not given: the % may be the effect or the level left; in short: as §3
Rattus norvegicus [27] = assay: Antidyslipidemic activity in Charles foster rat assessed as decrease in triton WR-1339-induced total cholesterol level in plasma at 50 mg/kg, po after 18 hrs relative to triton-treated rat; assay type: functional; set-up: scale not given: the % may be the effect or the level left; in short: as §1
Rattus norvegicus [28] = assay: Antidyslipidemic activity in Charles foster rat assessed as decrease in triton WR-1339-induced triglyceride level in plasma at 50 mg/kg, po after 18 hrs relative to triton-treated rat; assay type: functional; set-up: scale not given: the % may be the effect or the level left; in short: as §1

| Compound | Activity (Rattus norvegicus [1]) [%] | Activity (Rattus norvegicus [2]) [%] | Activity (Rattus norvegicus [3]) [%] | Activity (Rattus norvegicus [4]) | Activity (Rattus norvegicus [5]) [%] | Activity (Rattus norvegicus [6]) [%] | Activity (Rattus norvegicus [7]) | Activity (Rattus norvegicus [8]) [%] | Activity (Rattus norvegicus [9]) [%] | Activity (Rattus norvegicus [10]) [%] | Activity (Rattus norvegicus [11]) [%] | Activity (Rattus norvegicus [12]) [%] | Activity [13] [%] | Activity [14] [%] | Activity [15] [%] | Activity (Rattus norvegicus [16]) [%] | Activity (Rattus norvegicus [17]) [%] | Activity (Rattus norvegicus [18]) | Activity (Rattus norvegicus [19]) [%] | Activity (Rattus norvegicus [20]) [%] | other results |
| --- | --- | --- | --- | --- | --- | --- | --- | --- | --- | --- | --- | --- | --- | --- | --- | --- | --- | --- | --- | --- | --- |
| C=C1CC[C@@H]2[C@](C)(COS(=O)(=O)c3ccc(C)cc3)[C@H](O)CC[C@@]2(C)[C@@H]1C/C=C1/C(=O)OC[C@H]1O | 14 | 40 | 37 | Active | 18 | 34 | Active | 33 | 39 | 13 | 37 | 37 | 40 | 41 | 46 | 18 | 35 | Active | 16 | 34 | Activity (Rattus norvegicus [21]): 15%; Activity [22]: 55%; Activity (Rattus norvegicus [23]): 10%; Activity (Rattus norvegicus [24]): Active; Activity (Rattus norvegicus [25]): 22%; Activity (Rattus norvegicus [26]): 18%; Activity (Rattus norvegicus [27]): 22%; Activity (Rattus norvegicus [28]): 20% |
| C=C1CC[C@@H]2[C@](C)(CO)[C@H](O)CC[C@@]2(C)[C@@H]1C/C=C1/C(=O)OC[C@H]1O [ANDROGRAPHOLIDE] | 15 | 30 | 30 | Active | 18 | 29 | Active | 27 | 29 | 13 | 30 | 26 | 38 | 33 | 36 | 18 | 28 | Active | 14 | 29 | Activity (Rattus norvegicus [21]): 12%; Activity [22]: 45%; Activity (Rattus norvegicus [23]): 10%; Activity (Rattus norvegicus [24]): Active; Activity (Rattus norvegicus [25]): 20%; Activity (Rattus norvegicus [26]): 16%; Activity (Rattus norvegicus [27]): 21%; Activity (Rattus norvegicus [28]): 21% |
